Experimental findings from ChEMBL document CHEMBL1629614, “Inhibition of methionyl-tRNA synthetase by REP8839 and effects of resistance mutations on enzyme activity” (Antimicrob Agents Chemother, 2009) are described below.

Residue numbers refer to the chain shown, from its start. In names and notes the source's numbering stands.

Compound in data set [1]: C=C(F)c1sc(CNCCCNc2cc(=O)c3ccccc3[nH]2)c(C)c1Br
The data set can be described thus: Activity of streptococcus aureus MetRS I57N, I238F mutant by scintillation proximity assay in presence of tRNA. To be noted: Staphylococcus aureus.

Compound in data set [2]: C=C(F)c1sc(CNCCCNc2cc(=O)c3ccccc3[nH]2)c(C)c1Br
The data set can be described thus: Activity of Staphylococcus aureus MetRS I57N, I238F mutant by ATP:PPi exchange assay in presence of ATP. In a few lines:
(§1)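 Purified S. aureus MetRS (wild type or mutant; E. coli-expressed, ammonium sulfate cut, anion exchange) at 30 nM. ATP:PPi exchange at 30°C in 100 mM Tris-HCl pH 8.0, 5–10 mM Mg acetate, 80 mM KCl, 2.5 mM DTT, [32P]PPi plus cold PPi equal to ATP. Quenched with EDTA over 1–10 min, PEI-cellulose TLC, phosphorimager. Initial velocities versus varied ATP or methionine fit to Michaelis-Menten.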

Compound in data set [3]: C=C(F)c1sc(CNCCCNc2cc(=O)c3ccccc3[nH]2)c(C)c1Br
The data set can be described thus: Ratio of Kcat to Km for Staphylococcus aureus MetRS I57N I238F mutant in presence of methionine. Put shortly:
(§2)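 Purified recombinant S. aureus MetRS (30 nM) was assayed by ATP:PPi exchange at 30°C in Tris pH 8.0 with Mg acetate, KCl and DTT. [32P]PPi was matched to ATP, and ATP or methionine was varied. Time points from 1 to 10 min were quenched with EDTA, separated by PEI-cellulose TLC and read by phosphorimager. Initial rates were fitted to Michaelis-Menten.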

Compound in data set [4]: C=C(F)c1sc(CNCCCNc2cc(=O)c3ccccc3[nH]2)c(C)c1Br
Nature of the data set: Ratio of Kcat to Km for Staphylococcus aureus MetRS I57N I238F mutant in presence of ATP. In a few lines:
as §2

Compound in data set [5]: C=C(F)c1sc(CNCCCNc2cc(=O)c3ccccc3[nH]2)c(C)c1Br
Nature of the data set: Activity of Staphylococcus aureus MetRS I57N, I238F mutant by ATP:PPi exchange assay in presence of methionine. Put shortly:
as §1

Compound in data set [6]: C=C(F)c1sc(CNCCCNc2cc(=O)c3ccccc3[nH]2)c(C)c1Br
The data set can be described thus: Ratio of Kcat to Km for Staphylococcus aureus MetRS I57N I238F mutant in presence of tRNA. Put shortly: (§3)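 Purified recombinant S. aureus MetRS was assayed by tRNA aminoacylation at 30°C for 1 to 7.5 min to obtain initial rates. Buffer was Tris pH 8.0 with Mg acetate, 2.5 mM ATP, KCl, DTT, BSA, [3H]methionine and crude E. coli tRNA. Reactions were EDTA-stopped, and charged tRNA was read by scintillation proximity with polylysine beads at pH 2.0.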

Compound in data set [7]: C=C(F)c1sc(CNCCCNc2cc(=O)c3ccccc3[nH]2)c(C)c1Br
The data set can be described thus: Ratio of Kcat to Km for Staphylococcus aureus MetRS G54A A64P mutant in presence of tRNA. Put shortly: as §3

Compound in data set [8]: C=C(F)c1sc(CNCCCNc2cc(=O)c3ccccc3[nH]2)c(C)c1Br
The data set can be described thus: Activity of Staphylococcus aureus MetRS G54A, A64P mutant by ATP:PPi exchange assay in presence of ATP. In a few lines: as §1

Compound in data set [9]: C=C(F)c1sc(CNCCCNc2cc(=O)c3ccccc3[nH]2)c(C)c1Br
The data set can be described thus: Ratio of Kcat to Km for Staphylococcus aureus MetRS G54A A64P mutant in presence of ATP. Put shortly:
as §2

Compound in data set [10]: C=C(F)c1sc(CNCCCNc2cc(=O)c3ccccc3[nH]2)c(C)c1Br
Nature of the data set: Activity of Staphylococcus aureus MetRS G54A, A64P mutant by ATP:PPi exchange assay in presence of methionine. Put shortly:
as §1

Compound in data set [11]: C=C(F)c1sc(CNCCCNc2cc(=O)c3ccccc3[nH]2)c(C)c1Br
Nature of the data set: Ratio of Kcat to Km for Staphylococcus aureus MetRS G54A A64P mutant in presence of methionine. In a few lines:
as §2

Compound in data set [12]: C=C(F)c1sc(CNCCCNc2cc(=O)c3ccccc3[nH]2)c(C)c1Br
The data set can be described thus: Activity of streptococcus aureus MetRS G54A, A64P mutant by scintillation proximity assay in presence of tRNA. To be noted: Staphylococcus aureus.

Compound in data set [13]: C=C(F)c1sc(CNCCCNc2cc(=O)c3ccccc3[nH]2)c(C)c1Br
Nature of the data set: Activity of Staphylococcus aureus MetRS I57N, A247E mutant by ATP:PPi exchange assay in presence of ATP. In a few lines:
as §1

Compound in data set [14]: C=C(F)c1sc(CNCCCNc2cc(=O)c3ccccc3[nH]2)c(C)c1Br
Nature of the data set: Ratio of Kcat to Km for Staphylococcus aureus MetRS I57N A247E mutant in presence of ATP. In a few lines:
as §2

Compound in data set [15]: C=C(F)c1sc(CNCCCNc2cc(=O)c3ccccc3[nH]2)c(C)c1Br
The data set can be described thus: Ratio of Kcat to Km for Staphylococcus aureus MetRS I57N A247E mutant in presence of methionine. In a few lines:
as §2

Compound in data set [16]: C=C(F)c1sc(CNCCCNc2cc(=O)c3ccccc3[nH]2)c(C)c1Br
Nature of the data set: Activity of streptococcus aureus MetRS I57N, A247E mutant by scintillation proximity assay in presence of tRNA. To be noted: Staphylococcus aureus. (Scintillation proximity formats need no separation of bound from free tracer.)

Compound in data set [17]: C=C(F)c1sc(CNCCCNc2cc(=O)c3ccccc3[nH]2)c(C)c1Br
The data set can be described thus: Ratio of Kcat to Km for Staphylococcus aureus MetRS I57N A247E mutant in presence of tRNA. In a few lines: as §3

Compound in data set [18]: C=C(F)c1sc(CNCCCNc2cc(=O)c3ccccc3[nH]2)c(C)c1Br
Nature of the data set: Activity of Staphylococcus aureus MetRS I57N, A247E mutant by ATP:PPi exchange assay in presence of methionine. In a few lines:
as §1

Compound in data set [19]: C=C(F)c1sc(CNCCCNc2cc(=O)c3ccccc3[nH]2)c(C)c1Br
The data set can be described thus: Activity of Staphylococcus aureus MetRS G54S mutant by ATP:PPi exchange assay in presence of methionine. Put shortly:
as §1

Compound in data set [20]: C=C(F)c1sc(CNCCCNc2cc(=O)c3ccccc3[nH]2)c(C)c1Br
Nature of the data set: Ratio of Kcat to Km for Staphylococcus aureus MetRS G54S mutant in presence of tRNA. Put shortly: as §3

Compound in data set [21]: C=C(F)c1sc(CNCCCNc2cc(=O)c3ccccc3[nH]2)c(C)c1Br
Nature of the data set: Activity of Staphylococcus aureus MetRS G54S mutant by ATP:PPi exchange assay in presence of ATP. Put shortly: as §1

Compound in data set [22]: C=C(F)c1sc(CNCCCNc2cc(=O)c3ccccc3[nH]2)c(C)c1Br
The data set can be described thus: Ratio of Kcat to Km for Staphylococcus aureus MetRS G54S mutant in presence of methionine. Put shortly:
as §2

Compound in data set [23]: C=C(F)c1sc(CNCCCNc2cc(=O)c3ccccc3[nH]2)c(C)c1Br
The data set can be described thus: Ratio of Kcat to Km for Staphylococcus aureus MetRS G54S mutant in presence of ATP. Put shortly: as §2

Compound in data set [24]: C=C(F)c1sc(CNCCCNc2cc(=O)c3ccccc3[nH]2)c(C)c1Br
The data set can be described thus: Activity of streptococcus aureus MetRS G54S mutant by scintillation proximity assay in presence of tRNA. To be noted: Staphylococcus aureus.

The Km is the concentration of substrate that gives half-maximal velocity. One may read the kcat as the maximal rate divided by the concentration of active sites. As usually defined, the kcat/Km is the turnover number divided by the Michaelis constant.

B1: Methionine--tRNA ligase (Staphylococcus aureus subsp. aureus MW2), Q8NY00 I57N,I238F (protein)
chain: MAKETFYITTPIYYPSGNLHIGHAYSTVAGDVIARYKRMQGYDVRYLTGTDEHGQKNQEKAQKAGKTEIEYLDEMIAGIKQLWAKLEISNDDFIRTTEERHKHVVEQVFERLLKQGDIYLGEYEGWYSVPDETYYTESQLVDPQYENGKIIGGKSPDSGHEVELVKEESYFFNISKYTDRLLEFYDQNPDFIQPPSRKNEMINNFIKPGLADLAVSRTSFNWGVHVPSNPKHVVYVWFDALVNYISALGYLSDDESLFNKYWPADIHLMAKEIVRFHSIIWPILLMALDLPLPKKVFAHGWILMKDGKMSKSKGNVVDPNILIDRYGLDATRYYLMRELPFGSDGVFTPEAFVERTNFDLANDLGNLVNRTISMVNKYFDGELPAYQGPLHELDEEMEAMALETVKSYTESMESLQFSVALSTVWKFISRTNKYIDETTPWVLAKDDSQKDMLGNVMAHLVENIRYAAVLLRPFLTHAPKEIFEQLNINNPQFMEFSSLEQYGVLTESIMVTGQPKPIFPRLDSEAEIAYIKESMQPPATEEEKEEIPSKPQIDIKDFDKVEIKAATIINAEHVKKSDKLLKIQVDLDSEQRQIVSGIAKFYTPDDIIGKKVAVVTNLKPAKLMGQKSEGMILSAEKDGVLTLVSLPSAIPNGAVIK
Consider B1, for which the figures for the Km in data set [1], in data set [2] and in [5] were 0.89 µM, 1610 µM and 85 µM, respectively. Also, the results for the kcat in [1] and in data set [5] were 0.066 s⁻¹ and 13 s⁻¹, respectively. Moreover, the results for the kcat/Km in data set [3], in data set [4] and in data set [6] were 150000 M⁻¹ s⁻¹, 8000 M⁻¹ s⁻¹ and 74000 M⁻¹ s⁻¹, respectively.

B2: Methionine--tRNA ligase (Staphylococcus aureus subsp. aureus MW2), Q8NY00 G54A,A64P (protein)
chain: B1 chain with G54A, N57I, A64P, F238I
As to B2, the kcat/Km stood at 2000 M⁻¹ s⁻¹ in [7], 1000 M⁻¹ s⁻¹ in [9] and 1000 M⁻¹ s⁻¹ in data set [11]. The results for the Km in data set [8], in [10] and in data set [12] were 760 µM, 1070 µM and 0.57 µM, respectively. Further, the turnover number (kcat) in data set [10] turned out to be 1 s⁻¹; in data set [12], 0.001 s⁻¹.

B3: Methionine--tRNA ligase (Staphylococcus aureus subsp. aureus MW2), Q8NY00 I57N,A247E (protein)
chain: B1 chain with F238I, A247E
Take B3: the Km in [13] was found to be 2230 µM; in data set [16] it was 0.45 µM; in [18], 250 µM. The values for the kcat/Km in data set [14], in data set [15] and in data set [17] were 5000 M⁻¹ s⁻¹, 40000 M⁻¹ s⁻¹ and 18000 M⁻¹ s⁻¹, respectively. Further, the kcat in data set [16] was 0.008 s⁻¹; in data set [18] it was 11 s⁻¹.

B4: Methionine--tRNA ligase (Staphylococcus aureus subsp. aureus MW2), Q8NY00 G54S (protein)
chain: B1 chain with G54S, N57I, F238I
Turning to B4, the Km amounted to 75 µM in [19], 500 µM in [21] and 0.27 µM in data set [24]. For the same protein, the kcat in data set [19] worked out at 5 s⁻¹; in data set [24], 0.009 s⁻¹. For the same protein, the kcat/Km in data set [20] was 33000 M⁻¹ s⁻¹; in [22] it was 70000 M⁻¹ s⁻¹; in data set [23] it was 10000 M⁻¹ s⁻¹.
